Data taken from article PMC7612593 (Nature, 2022).

Experiments:
α4β3δ GABAAR [1] = target: α4β3δ GABAAR (Homo sapiens, UniProt O14764+P28472+P48169); assay: whole-cell patch clamp electrophysiology on the α4β3δ cell line; format: cell-based; conditions: for receptors gated, % of total receptors gated by 10 mM GABA + 30 μM Etomidate: 10 mM each ligand, 2 s first pulse of two-pulse protocol, mean ± SD; for Hill coefficient: Hill plot of normalized peak amplitude against agonist concentration
α4β3 GABAAR = α4β3 GABAAR (Homo sapiens, UniProt P28472+P48169); assay: whole-cell patch clamp electrophysiology on α4β3 cells; format: cell-based; conditions: for enhancement of GABA current by histamine: 300 μM histamine with 100 nM GABA
Outline: (§1)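 Cells on coverslips were induced with tetracycline (2 μg/ml, 28–32 h); β3δ cells were the β3 line transiently transfected with δ. Whole-cell clamp at –50 mV, 20–22 °C, pH 7.4 bath, KCl/Mg-ATP pipette. […] One-way ANOVA.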

β3δ GABAAR = target: T1, β3δ GABAAR (Homo sapiens, UniProt O14764+P28472); assay: whole-cell patch clamp electrophysiology on β3δ cells; format: cell-based; conditions: for enhancement of GABA current by histamine: 300 μM histamine with 100 nM GABA
T1 sequence (P28472 26-473): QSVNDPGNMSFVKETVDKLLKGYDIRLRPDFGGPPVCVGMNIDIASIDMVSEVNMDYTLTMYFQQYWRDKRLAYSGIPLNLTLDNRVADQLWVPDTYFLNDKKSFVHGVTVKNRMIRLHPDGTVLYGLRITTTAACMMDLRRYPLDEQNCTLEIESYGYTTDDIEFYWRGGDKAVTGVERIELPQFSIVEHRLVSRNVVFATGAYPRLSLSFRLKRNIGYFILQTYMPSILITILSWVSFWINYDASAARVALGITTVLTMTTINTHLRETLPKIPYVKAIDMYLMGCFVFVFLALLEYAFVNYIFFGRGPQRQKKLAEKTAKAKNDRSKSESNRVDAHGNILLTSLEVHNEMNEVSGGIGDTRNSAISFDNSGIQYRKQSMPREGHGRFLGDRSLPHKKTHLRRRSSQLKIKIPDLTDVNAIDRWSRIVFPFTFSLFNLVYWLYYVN
T1 sequence (O14764 17-452 limits assumed): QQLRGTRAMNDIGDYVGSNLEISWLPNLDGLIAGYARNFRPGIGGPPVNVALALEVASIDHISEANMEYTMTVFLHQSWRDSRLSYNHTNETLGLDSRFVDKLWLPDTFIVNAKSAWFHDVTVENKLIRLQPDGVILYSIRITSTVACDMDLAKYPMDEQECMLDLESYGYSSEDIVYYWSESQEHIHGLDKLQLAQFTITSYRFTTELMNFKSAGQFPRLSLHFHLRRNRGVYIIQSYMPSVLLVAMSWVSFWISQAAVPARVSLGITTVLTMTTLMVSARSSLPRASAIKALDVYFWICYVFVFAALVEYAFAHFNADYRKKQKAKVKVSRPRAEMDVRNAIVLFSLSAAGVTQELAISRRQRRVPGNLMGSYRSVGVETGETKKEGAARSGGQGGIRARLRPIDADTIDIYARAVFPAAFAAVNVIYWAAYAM
Outline: as §1

β3 GABAAR = target: T2, β3 GABAAR (Homo sapiens, UniProt P28472); assay: whole-cell patch clamp electrophysiology on β3 cells; format: cell-based; conditions: for enhancement of GABA current by histamine: 300 μM histamine with 100 nM GABA
T2 sequence (P28472 26-473): T1 sequence (P28472 26-473)
Outline: as §1

α1β3γ2 GABAAR = α1β3γ2 GABAAR (Homo sapiens, UniProt P14867+P18507+P28472); assay: radioligand assay, competition with pre-bound [3H]Ro15-4513, α1β3γ2 cell line; format: binding; conditions: membranes from α1β3γ2 cell line
α4β3γ2 GABAAR = α4β3γ2 GABAAR (Homo sapiens, UniProt P18507+P28472+P48169); assay: radioligand assay, competition with pre-bound [3H]Ro15-4513, α4β3γ2 cell pool; format: binding; conditions: membranes from α4β3γ2 cell pool
α4β3δ GABAAR [2] = conditions: cited from earlier work

With NCCCC(=O)O [GABA, γ-aminobutyric acid] the “activation of currents by GABA” value (α4β3δ GABAAR [1]; 100 nM GABA) was “robustly activates currents”, the “receptors gated, % of total receptors gated by 10 mM GABA + 30 μM Etomidate” value (α4β3δ GABAAR [1]) was 15.0 ± 6.0% and the “time for deactivating current to reach 50% of its original value” (α4β3δ GABAAR [1]; 200 ms pulse of 10 μM GABA in the absence of histamine) was 2.7 ± 0.7 s. The Hill coefficient (α4β3δ GABAAR [1]) was 0.9, the “activation of currents by GABA” value (α4β3 GABAAR; 100 nM GABA) was “barely” and the “gating by GABA” value (β3δ GABAAR; 200 μM GABA, 8 s pulse) was “not gated”. The “gating by GABA” value (β3 GABAAR; 200 μM GABA, 8 s pulse) was “not gated”.

With CCOC(=O)c1ncn2c1CN(C)C(=O)c1cc(N=[N+]=[N-])ccc1-2 [Ro15-4513] the “effect on GABA currents” value (α4β3δ GABAAR [1]; whole-cell electrophysiology recordings, α4β3δ cell line) was “little effect”, the “binding of Ro15-4513” value (α1β3γ2 GABAAR) was “binds” and the “binding of Ro15-4513” value (α4β3γ2 GABAAR) was “binds”.

For Oc1noc2c1CCNC2 [THIP, 4,5,6,7-tetrahydroisoxazolo[5,4-c]pyridin-3-ol], the “potency and efficacy at α4β3δ relative to other receptors subtypes” value (α4β3δ GABAAR [2]) is listed as “higher potency and supramaximal efficacy”.

For NCCc1c[nH]cn1 [histamine], the “fast and slow time constants of deactivation” value (α4β3δ GABAAR [1]; 10 μM GABA pulse in the presence of 100 μM histamine, P = 0.03) was “decreased significantly”, the “fraction of receptors with slow deactivation” value (α4β3δ GABAAR [1]; 10 μM GABA pulse in the presence of 100 μM histamine, P = 0.04) was “increased” and the “enhancement of GABA current by histamine” value (α4β3δ GABAAR [1]; 300 μM histamine with 100 nM GABA) was “robustly enhances”. For the same molecule, the “receptors gated, % of total receptors gated by 10 mM GABA + 30 μM Etomidate” value (α4β3δ GABAAR [1]) was 50.2 ± 11.0%, the “time for deactivating current to reach 50% of its original value” (α4β3δ GABAAR [1]; 200 ms pulse of 10 μM GABA in the presence of 100 μM histamine) was 1.0 ± 0.4 s and the “decrease in peak current amplitude of the deactivating currents” value (α4β3δ GABAAR [1]; 200 ms pulse of 10 μM GABA, pre-application of 100 μM histamine, n = 4 cells) was 74.5 ± 11.9%. The Hill coefficient (α4β3δ GABAAR [1]) was 1.1, the “deactivation of currents following a brief pulse of 10 μM GABA” value (α4β3δ GABAAR [1]; continuous presence of 100 μM histamine) was “accelerated” and the “efficacy of histamine relative to GABA” value (α4β3δ GABAAR [1]; whole-cell currents) was 3 fold. The “enhancement of GABA current by histamine” value (α4β3 GABAAR) was “Only modest responses”, the “enhancement of GABA current by histamine” value (α4β3 GABAAR; listed as Histamine) was “only modestly” and the “enhancement of GABA current by histamine” value (β3δ GABAAR) was “Only modest responses”. For the same molecule, the “enhancement of GABA current by histamine” value (β3δ GABAAR; listed as Histamine) was “only modestly”, the “enhancement of GABA current by histamine” value (β3 GABAAR) was “Only modest responses” and the “enhancement of GABA current by histamine” value (β3 GABAAR; listed as Histamine) was “only modestly”.
